Test results: ChEMBL document CHEMBL5030505, “Assessment of NR4A Ligands That Directly Bind and Modulate the Orphan Nuclear Receptor Nurr1” (J Med Chem, 2020)

Columns and labels:
Type in all cases: cell-based
[1] = molecular target: Nuclear receptor subfamily 4 group A member 3 (Homo sapiens) (UniProt Q92570); experiment: Modulation of full length human NOR1 expressed in SK-N-BE(2) cells co-transfected with luciferase reporter plasmid harboring NBRE response element assessed as increase in luciferase activity incubated for 18 by luciferase reporter gene assay; details: SKNBE2, filed as modulator, time 18.0 hrs
In short: (§1)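 Cells seeded at 1.5 million per 10-cm dish. Next day they were transfected (Lipofectamine 2000) with full-length Nur77 or NOR-1 expression plasmid, either alone (2 μg) or 1 μg plus full-length RXRα (1 μg), and 3xNBRE- or 3xNurRE-luciferase reporter (6 μg), 18 h. Cells replated at 10,000/well, 4 h, then ligand dose response added in quadruplicate for 18 h. Luciferase luminescence read.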

[2] = molecular target: Nuclear receptor subfamily 4 group A member 2 (Homo sapiens) (UniProt P43354); experiment: Modulation of full length human Nurr1 expressed in HEK293T cells co-transfected with RXRalpha and luciferase reporter plasmid harboring NurRE response element assessed as increase in luciferase activity incubated for 18 hrs by luciferase reporter-gene assay; details: filed as modulator
In short: (§2)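 Full-length Nurr1 plasmid, alone (2 μg) or 1 μg plus full-length RXRα (1 μg), cotransfected with 3xNBRE- or 3xNurRE-luciferase reporter (6 μg) using Lipofectamine 2000, 18 h. Cells replated at 10,000/well for 4 h. Four ligand concentrations, or vehicle (water, ethanol or DMSO), added in quadruplicate for 18 h. Luciferase read. Fold change vs vehicle, mean ± s.e.m., one-way ANOVA vs vehicle.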

[3] = molecular target: Nuclear receptor subfamily 4immunitygroup A member 1 (Homo sapiens) (UniProt P22736); experiment: Modulation of full length human Nur77 expressed in HEK293 cells co-transfected with luciferase reporter plasmid harboring NurRE response element assessed as increase in luciferase activity incubated for 18 hrs by luciferase reporter gene assay; details: filed as modulator; in short: as §1
[4] = molecular target: Nuclear receptor subfamily 4 group A member 3 (Homo sapiens) (UniProt Q92570); experiment: Modulation of full length human NOR1 expressed in SK-N-BE(2) cells co-transfected with luciferase reporter plasmid harboring NurRE response element assessed as increase in luciferase activity incubated for 18 by luciferase reporter gene assay; details: SKNBE2, filed as modulator, time 18.0 hrs; in short: as §1
[5] = molecular target: Nuclear receptor subfamily 4 group A member 3 (Homo sapiens) (UniProt Q92570); experiment: Modulation of full length human NOR1 expressed in HEK293T cells co-transfected with RXRalpha luciferase reporter plasmid harboring NBRE response element assessed as increase in luciferase activity incubated for 18 hrs by luciferase reporter gene assay; details: filed as modulator
In short: (§3)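 Full-length NOR-1 plasmid was transfected via Lipofectamine 2000, either alone (2 μg) or at 1 μg with full-length RXRα (1 μg). It was paired with a 3xNBRE or 3xNurRE luciferase reporter (6 μg), 8 μg total DNA, for 18 h. Cells were replated at 10,000/well for 4 h, then given a full ligand dose response or vehicle in quadruplicate for 18 h. Luciferase was read; no EC50/IC50 was fitted.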

[6] = molecular target: Nuclear receptor subfamily 4 group A member 3 (Homo sapiens) (UniProt Q92570); experiment: Modulation of full length human NOR1 expressed in PC12 cells co-transfected with luciferase reporter plasmid harboring NBRE response element assessed as increase in luciferase activity incubated for 18 by luciferase reporter gene assay; details: PC-12, filed as modulator, time 18.0 hrs; in short: as §3
[7] = molecular target: Nuclear receptor subfamily 4 group A member 3 (Homo sapiens) (UniProt Q92570); experiment: Modulation of full length human NOR1 expressed in PC12 cells co-transfected with RXRalpha and luciferase reporter plasmid harboring NBRE response element assessed as increase in luciferase activity incubated for 18 by luciferase reporter gene assay; details: PC-12, filed as modulator, time 18.0 hrs; in short: as §3
[8] = molecular target: Nuclear receptor subfamily 4 group A member 3 (Homo sapiens) (UniProt Q92570); experiment: Modulation of full length human NOR1 expressed in HEK293 cells co-transfected with luciferase reporter plasmid harboring NBRE response element assessed as increase in luciferase activity incubated for 18 hrs by luciferase reporter gene assay; details: filed as modulator; in short: as §3
[9] = molecular target: Nuclear receptor subfamily 4 group A member 3 (Homo sapiens) (UniProt Q92570); experiment: Modulation of full length human NOR1 expressed in SK-N-BE(2) cells co-transfected with RXRalpha and luciferase reporter plasmid harboring NBRE response element assessed as increase in luciferase activity incubated for 18 by luciferase reporter gene assay; details: SKNBE2, filed as modulator, time 18.0 hrs; in short: as §1
[10] = molecular target: Nuclear receptor subfamily 4immunitygroup A member 1 (Homo sapiens) (UniProt P22736); experiment: Modulation of full length human Nur77 expressed in SK-N-BE(2) cells co-transfected with RXRalpha and luciferase reporter plasmid harboring NBRE response element assessed as increase in luciferase activity incubated for 18 by luciferase reporter gene assay; details: SKNBE2, filed as modulator, time 18.0 hrs; in short: as §1
[11] = molecular target: Nuclear receptor subfamily 4immunitygroup A member 1 (Homo sapiens) (UniProt P22736); experiment: Modulation of full length human Nur77 expressed in PC12 cells co-transfected with RXRalpha and luciferase reporter plasmid harboring NurRE response element assessed as increase in luciferase activity incubated for 18 by luciferase reporter gene assay; details: PC-12, filed as modulator, time 18.0 hrs; in short: as §1
[12] = molecular target: Nuclear receptor subfamily 4 group A member 2 (Homo sapiens) (UniProt P43354); experiment: Modulation of full length human Nurr1 expressed in HEK293T cells co-transfected with luciferase reporter plasmid harboring NurRE response element assessed as increase in luciferase activity incubated for 18 hrs by luciferase reporter-gene assay; details: filed as modulator; in short: as §2
[13] = molecular target: Nuclear receptor subfamily 4 group A member 2 (Homo sapiens) (UniProt P43354); experiment: Modulation of full length human Nurr1 expressed in PC12 cells co-transfected with RXRalpha and luciferase reporter plasmid harboring NurRE response element assessed as increase in luciferase activity incubated for 18 hrs by luciferase reporter-gene assay; details: PC-12, filed as modulator
In short: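 PC12 cells were grown at 37°C and 5% CO2 in […] medium with 15% horse serum and 2.5% FBS. They were transfected with full-length Nurr1 (1 μg) plus full-length RXRα (1 μg) and 3xNBRE- or 3xNurRE-luciferase reporter (6 μg) for 18 h, then replated at 10,000 cells/well for 4 h. Ligand or vehicle (water, ethanol or DMSO) was added in quadruplicate for 18 h. Luminescence was read as fold change over vehicle. Results are mean ± s.e.m., n=4, from 2 independent experiments, analysed by one-way ANOVA against vehicle.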

[14] = molecular target: Nuclear receptor subfamily 4immunitygroup A member 1 (Homo sapiens) (UniProt P22736); experiment: Modulation of full length human Nur77 expressed in HEK293 cells co-transfected with luciferase reporter plasmid harboring NBRE response element assessed as increase in luciferase activity incubated for 18 hrs by luciferase reporter gene assay; details: filed as modulator; in short: as §1
[15] = molecular target: Nuclear receptor subfamily 4 group A member 2 (Homo sapiens) (UniProt P43354); experiment: Modulation of full length human Nurr1 expressed in HEK293T cells co-transfected with luciferase reporter plasmid harboring NBRE response element assessed as increase in luciferase activity incubated for 18 hrs by luciferase reporter-gene assay; details: filed as modulator; in short: as §2
[16] = molecular target: Nuclear receptor subfamily 4immunitygroup A member 1 (Homo sapiens) (UniProt P22736); experiment: Modulation of full length human Nur77 expressed in HEK293 cells co-transfected with RXRalpha and luciferase reporter plasmid harboring NurRE response element assessed as increase in luciferase activity incubated for 18 hrs by luciferase reporter gene assay; details: filed as modulator; in short: as §1
[17] = molecular target: Nuclear receptor subfamily 4immunitygroup A member 1 (Homo sapiens) (UniProt P22736); experiment: Modulation of full length human Nur77 expressed in PC12 cells co-transfected with RXRalpha and luciferase reporter plasmid harboring NBRE response element assessed as increase in luciferase activity incubated for 18 by luciferase reporter gene assay; details: PC-12, filed as modulator, time 18.0 hrs; in short: as §1
[18] = molecular target: Nuclear receptor subfamily 4 group A member 2 (Homo sapiens) (UniProt P43354); experiment: Modulation of full length human Nurr1 expressed in SKNBE(2) cells co-transfected with RXRalpha and luciferase reporter plasmid harboring NurRE response element assessed as increase in luciferase activity incubated for 18 hrs by luciferase reporter-gene assay; details: SKNBE2, filed as modulator
In short: (§4)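 SK-N-BE(2)-C cells were kept in 1:1 EMEM/F12 with 10% FBS at 37°C and 5% CO2. They were cotransfected with full-length Nurr1 (1 μg), full-length RXRα (1 μg) and 3xNBRE- or 3xNurRE-luc reporter (6 μg) for 18 h, replated at 10,000 cells/well for 4 h, and then treated with ligand or vehicle in quadruplicate for 18 h. The readout was luciferase luminescence as fold over vehicle, reported as mean ± s.e.m. (n=4) from 2 independent experiments, one-way ANOVA.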

[19] = molecular target: Nuclear receptor subfamily 4 group A member 2 (Homo sapiens) (UniProt P43354); experiment: Modulation of full length human Nurr1 expressed in SKNBE(2) cells co-transfected with RXRalpha and luciferase reporter plasmid harboring NBRE response element assessed as increase in luciferase activity incubated for 18 hrs by luciferase reporter-gene assay; details: SKNBE2, filed as modulator; in short: as §4

Measured: Activity

Nuclear receptor subfamily 4immunitygroup A member 1 (Homo sapiens), sequence (P22736 whole entry): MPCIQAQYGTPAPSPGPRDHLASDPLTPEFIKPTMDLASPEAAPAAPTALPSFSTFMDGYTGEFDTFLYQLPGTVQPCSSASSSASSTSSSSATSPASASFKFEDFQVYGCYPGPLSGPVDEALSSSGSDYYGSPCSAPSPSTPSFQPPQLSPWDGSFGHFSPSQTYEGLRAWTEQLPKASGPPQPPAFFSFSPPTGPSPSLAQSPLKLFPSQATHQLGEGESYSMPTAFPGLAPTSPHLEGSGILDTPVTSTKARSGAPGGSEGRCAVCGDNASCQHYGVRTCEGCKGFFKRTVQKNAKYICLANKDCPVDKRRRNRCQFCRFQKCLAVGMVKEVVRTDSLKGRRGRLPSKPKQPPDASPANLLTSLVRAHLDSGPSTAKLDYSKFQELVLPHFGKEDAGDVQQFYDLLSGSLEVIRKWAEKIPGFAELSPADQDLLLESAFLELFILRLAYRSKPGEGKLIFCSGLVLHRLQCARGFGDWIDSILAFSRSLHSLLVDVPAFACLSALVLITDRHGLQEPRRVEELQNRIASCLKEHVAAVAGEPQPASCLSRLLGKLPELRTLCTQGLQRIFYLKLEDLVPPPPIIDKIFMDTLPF
Nuclear receptor subfamily 4 group A member 2 (Homo sapiens), sequence (P43354 whole entry): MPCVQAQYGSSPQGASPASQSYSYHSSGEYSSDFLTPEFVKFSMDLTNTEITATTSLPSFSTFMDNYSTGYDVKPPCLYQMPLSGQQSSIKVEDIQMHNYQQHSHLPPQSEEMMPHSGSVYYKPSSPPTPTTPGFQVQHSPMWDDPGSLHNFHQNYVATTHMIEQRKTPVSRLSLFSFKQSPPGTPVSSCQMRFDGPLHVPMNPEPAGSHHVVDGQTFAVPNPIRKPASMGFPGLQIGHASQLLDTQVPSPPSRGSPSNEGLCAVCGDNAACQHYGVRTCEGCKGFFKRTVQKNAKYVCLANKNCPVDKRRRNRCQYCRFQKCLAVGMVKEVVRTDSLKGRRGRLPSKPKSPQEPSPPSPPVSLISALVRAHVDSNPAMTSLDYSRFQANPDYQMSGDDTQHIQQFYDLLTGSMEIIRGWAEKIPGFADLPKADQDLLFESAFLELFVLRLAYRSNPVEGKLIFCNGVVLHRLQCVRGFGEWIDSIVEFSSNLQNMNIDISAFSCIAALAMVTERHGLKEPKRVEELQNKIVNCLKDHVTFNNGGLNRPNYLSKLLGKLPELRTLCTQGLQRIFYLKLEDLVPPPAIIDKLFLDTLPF
Nuclear receptor subfamily 4 group A member 3 (Homo sapiens), sequence (Q92570 whole entry): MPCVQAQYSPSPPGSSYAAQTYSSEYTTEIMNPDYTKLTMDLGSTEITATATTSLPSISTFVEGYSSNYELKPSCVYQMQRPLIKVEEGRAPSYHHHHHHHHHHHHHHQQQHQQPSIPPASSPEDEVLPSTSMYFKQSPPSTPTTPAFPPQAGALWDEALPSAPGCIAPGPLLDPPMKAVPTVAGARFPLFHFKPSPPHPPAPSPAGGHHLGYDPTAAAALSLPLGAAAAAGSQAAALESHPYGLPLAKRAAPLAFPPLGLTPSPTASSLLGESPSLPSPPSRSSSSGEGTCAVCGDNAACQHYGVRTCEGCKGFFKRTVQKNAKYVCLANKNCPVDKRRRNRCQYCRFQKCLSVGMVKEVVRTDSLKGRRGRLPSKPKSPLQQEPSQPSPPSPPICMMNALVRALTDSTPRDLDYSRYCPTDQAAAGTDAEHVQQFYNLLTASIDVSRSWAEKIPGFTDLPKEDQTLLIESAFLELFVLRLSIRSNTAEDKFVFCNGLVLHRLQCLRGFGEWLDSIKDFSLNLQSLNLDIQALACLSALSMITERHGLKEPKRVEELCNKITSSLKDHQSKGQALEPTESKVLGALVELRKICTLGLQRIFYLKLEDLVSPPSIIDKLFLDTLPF

CCN(CC)CCCC(C)Nc1ccnc2cc(Cl)ccc12 (configuration not stated) [CHLOROQUINE]
active: [1] Dose-Dependent Effect | [2] Dose-Dependent Effect | [3] Dose-Dependent Effect | [4] Dose-Dependent Effect | [5] Dose-Dependent Effect | [6] Dose-Dependent Effect | [7] Dose-Dependent Effect | [8] Dose-Dependent Effect | [9] Dose-Dependent Effect | [10] Dose-Dependent Effect | [11] Dose-Dependent Effect | [12] Dose-Dependent Effect | [13] Dose-Dependent Effect | [14] Dose-Dependent Effect | [15] Dose-Dependent Effect | [16] Dose-Dependent Effect | [17] Dose-Dependent Effect | [18] Dose-Dependent Effect | [19] Dose-Dependent Effect

CCN(CC)Cc1cc(Nc2ccnc3cc(Cl)ccc23)ccc1O [AMODIAQUINE]
active: [1] Dose-Dependent Effect | [2] Dose-Dependent Effect | [3] Dose-Dependent Effect | [4] Dose-Dependent Effect | [5] Dose-Dependent Effect | [6] Dose-Dependent Effect | [7] Dose-Dependent Effect | [8] Dose-Dependent Effect | [9] Dose-Dependent Effect | [10] Dose-Dependent Effect | [11] Dose-Dependent Effect | [12] Dose-Dependent Effect | [13] Dose-Dependent Effect | [14] Dose-Dependent Effect | [15] Dose-Dependent Effect | [16] Dose-Dependent Effect | [17] Dose-Dependent Effect | [18] Dose-Dependent Effect | [19] Dose-Dependent Effect

CCCCCCCC(=O)c1c(O)cc(O)cc1CC(=O)OCC [CYTOSPORONE B]
active: [1] Dose-Dependent Effect | [2] Dose-Dependent Effect | [3] Dose-Dependent Effect | [4] Dose-Dependent Effect | [5] Dose-Dependent Effect | [6] Dose-Dependent Effect | [7] Dose-Dependent Effect | [8] Dose-Dependent Effect | [9] Dose-Dependent Effect | [10] Dose-Dependent Effect | [11] Dose-Dependent Effect | [12] Dose-Dependent Effect | [13] Dose-Dependent Effect | [14] Dose-Dependent Effect | [15] Dose-Dependent Effect | [16] Dose-Dependent Effect | [17] Dose-Dependent Effect | [18] Dose-Dependent Effect | [19] Dose-Dependent Effect
